Converted amounts (≈) assume the structure as drawn. The source made the active and inactive calls. The rule behind the calls is not given here.
Key:
[1] = target: T1, Mitogen-activated protein kinase kinase kinase 8 (Homo sapiens, UniProt P41279); assay: Inhibition of human COT (66 to 395 residues) expressed in Sf21 cells using 5-Fluo-Ahx-AGAGSGQLIDSNleANSFVGTR-NH2 as substrate after 60 mins by caliper microfluidic mobility shift assay
[2] = Equilibrium solubility of the compound at pH 4 after 16 hrs by mass spectrometric analysis; assay type: physicochemical; conditions: buffer
[3] = target: T1, Mitogen-activated protein kinase kinase kinase 8; assay: Inhibition of COT in LPS-stimulated human whole blood assessed as reduction in TNFalpha release incubated for 30 mins followed by stimulation with LPS for 3 hrs by HTRF assay; assay type: tissue-based
Procedure, shortened: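 Human whole blood was stimulated with LPS, and TNFα release was measured as IC50.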

[4] = Equilibrium solubility of the compound at pH 6.8 after 16 hrs by mass spectrometric analysis; assay type: physicochemical; conditions: buffer
[5] = target: T1, Mitogen-activated protein kinase kinase kinase 8; assay: Inhibition of COT in LPS-stimulated human PBMC assessed as reduction in TNFalpha release incubated for 1 hr followed by stimulation with LPS for 4 hrs by HTRF assay
Procedure, shortened: (§1)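 Primary human PBMCs were stimulated with LPS. Read-outs were pERK, TNFα release, or p65 phosphorylation, each reported as IC50.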

[6] = target: T1, Mitogen-activated protein kinase kinase kinase 8; assay: Inhibition of COT in LPS-stimulated human PBMC assessed as reduction in ERK1/2 phosphorylation incubated for 60 mins followed by LPS stimulation for 12 mins by flow cytometric analysis; procedure, shortened: as §1
[7] = Protein binding in human plasma at 5 uM after 4 hrs by rapid equilibrium dialysis method; assay type: ADME, cell-free; conditions: read-out: PPB (converted)
[8] = Octanol-water partition coefficient, log P of the compound by shake-flask method; assay type: physicochemical
[9] = Drug metabolism in Sprague-Dawley rat liver S9 fraction assessed as 1-(2-(1-morpholinopropan-2-ylamino)benzo[d]thiazol-6-yl)-8-(pyridin-4-yl)-1H-imidazo[4,5-c][1,7]naphthyridin-4(5H)-one metabolite formation in absence of NADPH after 5 to 120 mins by LC/MS/MS analysis; assay type: ADME
Procedure, shortened: (§2)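 Rat or human liver S9 fractions were incubated without NADPH cofactor. Loss of parent and formation of the 4-oxo metabolite M1 were monitored.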

[10] = Metabolic stability in bile-duct cannulated Sprague-Dawley rat assessed as parent compound remaining in feces at 3 mg/kg, iv measured over 8 hrs post dose; assay type: ADME, organism-based; conditions: read-out: Stability
Procedure, shortened: (§3)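 Bile-duct cannulated rats dosed in vivo. Parent and metabolites in each matrix were expressed as relative peak areas of the drug-related components detected, at the stated sampling time or collection period post dose.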

[11] = Clearance in wild type Sprague-Dawley rat plasma at 1 mg/kg, iv; assay type: ADME, organism-based
Procedure, shortened: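 Male wild-type Sprague–Dawley rats were given 1 mg/kg intravenously. Clearance was derived from plasma.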

[12] = Drug metabolism in human liver S9 fraction assessed as 1-(2-(1-morpholinopropan-2-ylamino)benzo[d]thiazol-6-yl)-8-(pyridin-4-yl)-1H-imidazo[4,5-c][1,7]naphthyridin-4(5H)-one metabolite formation in absence of NADPH after 5 to 120 mins by LC/MS/MS analysis; assay type: ADME; procedure, shortened: as §2
[13] = Drug excretion in bile-duct cannulated Sprague-Dawley rat liver at 3 mg/kg, iv measured 8 hrs post dose; assay type: ADME, organism-based; conditions: in vivo
[14] = Drug excretion in bile-duct cannulated Sprague-Dawley rat feces at 3 mg/kg, iv measured 8 hrs post dose; assay type: ADME, organism-based; conditions: read-out: Drug excretion
[15] = Metabolic stability in Sprague-Dawley rat liver microsomes assessed as parent compound remaining at 5 uM after 1 hr in presence of NADPH by HPLC/MS analysis; assay type: ADME; conditions: read-out: Stability
[16] = Metabolic stability in bile-duct cannulated Sprague-Dawley rat assessed as parent compound remaining in blood at 3 mg/kg, iv measured 4 hrs post dose; assay type: ADME, organism-based; conditions: read-out: Stability; procedure, shortened: as §3
[17] = Drug excretion in bile-duct cannulated Sprague-Dawley rat kidney at 3 mg/kg, iv measured 8 hrs post dose; assay type: ADME, organism-based; conditions: in vivo
[18] = Metabolic stability in bile-duct cannulated Sprague-Dawley rat assessed as parent compound remaining in blood at 3 mg/kg, iv measured 1 hr post dose; assay type: ADME, organism-based; conditions: read-out: Stability
[19] = Half life in wild type Sprague-Dawley rat liver microsomes at 5 uM preincubated for 3 mins followed by NADPH addition measured after 1 hr by HPLC/MS analysis; assay type: ADME
[20] = Metabolic stability in bile-duct cannulated Sprague-Dawley rat assessed as parent compound remaining in bile at 3 mg/kg, iv measured over 8 hrs post dose; assay type: ADME, organism-based; conditions: read-out: Stability
[21] = Drug excretion in bile-duct cannulated Sprague-Dawley rat urine at 3 mg/kg, iv; assay type: ADME, organism-based; conditions: read-out: Drug excretion
[22] = Drug excretion in bile-duct cannulated Sprague-Dawley rat bile at 3 mg/kg, iv; assay type: ADME, organism-based; conditions: read-out: Drug excretion
[23] = Metabolic stability in bile-duct cannulated Sprague-Dawley rat assessed as parent compound remaining in urine at 3 mg/kg, iv measured over 8 hrs post dose; assay type: ADME, organism-based; conditions: read-out: Stability; procedure, shortened: as §3
[24] = Drug level in bile-duct cannulated Sprague-Dawley rat urine treated with N-(1-morpholinopropan-2-yl)-6-(8-(pyridin-4-yl)-1H-imidazo[4,5-c][1,7]naphthyridin-1-yl)benzo[d]thiazol-2-amine at 3 mg/kg, iv measured over 8 hrs post dose; assay type: ADME, organism-based; conditions: in vivo
[25] = Drug level in bile-duct cannulated Sprague-Dawley rat bile treated with N-(1-morpholinopropan-2-yl)-6-(8-(pyridin-4-yl)-1H-imidazo[4,5-c][1,7]naphthyridin-1-yl)benzo[d]thiazol-2-amine at 3 mg/kg, iv measured over 8 hrs post dose; assay type: ADME, organism-based; conditions: in vivo
[26] = Drug level in bile-duct cannulated Sprague-Dawley rat blood treated with N-(1-morpholinopropan-2-yl)-6-(8-(pyridin-4-yl)-1H-imidazo[4,5-c][1,7]naphthyridin-1-yl)benzo[d]thiazol-2-amine at 3 mg/kg, iv measured 1 to 4 hrs post dose; assay type: ADME, organism-based; conditions: in vivo
[27] = Drug level in bile-duct cannulated Sprague-Dawley rat feces treated with N-(1-morpholinopropan-2-yl)-6-(8-(pyridin-4-yl)-1H-imidazo[4,5-c][1,7]naphthyridin-1-yl)benzo[d]thiazol-2-amine at 3 mg/kg, iv measured over 8 hrs post dose; assay type: ADME, organism-based; conditions: in vivo
[28] = test system: Canis familiaris; assay: Antiinflammatory activity in MSU-induced beagle dog acute synovitis model assessed as prevention of inflammation-driven lameness at 0.2 mg/kg, po administered once a week 3 hrs post MSU injection measured after 6 hrs post last dose; assay type: functional, organism-based; conditions: Canis lupus familiaris
Procedure, shortened: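 Lameness was induced in dogs by uric acid injection into the joint. Treatment was vehicle, test article at 5 or 15 mg/kg, or meloxicam 0.2 mg/kg. Vertical peak force of the affected limb was measured on a force plate while trotting. The read-out was the time after treatment for that force to recover to 60% of the value measured before lameness.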

T1 sequence (P41279 whole entry, the tested form may be a part): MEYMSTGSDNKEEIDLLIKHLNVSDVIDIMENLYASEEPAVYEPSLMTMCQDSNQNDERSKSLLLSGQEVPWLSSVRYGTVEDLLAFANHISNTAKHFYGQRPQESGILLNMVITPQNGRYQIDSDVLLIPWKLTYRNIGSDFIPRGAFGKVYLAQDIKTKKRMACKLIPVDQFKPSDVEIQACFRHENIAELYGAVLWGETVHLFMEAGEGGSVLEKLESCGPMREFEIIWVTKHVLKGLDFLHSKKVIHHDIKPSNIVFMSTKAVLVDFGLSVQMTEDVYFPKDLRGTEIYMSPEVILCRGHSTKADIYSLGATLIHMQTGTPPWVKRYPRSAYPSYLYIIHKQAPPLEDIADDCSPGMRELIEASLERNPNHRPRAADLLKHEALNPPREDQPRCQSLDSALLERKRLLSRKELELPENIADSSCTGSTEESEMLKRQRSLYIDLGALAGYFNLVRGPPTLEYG

## c1cncc(-c2cc3c(cn2)ncc2ncn(-c4ccc5nc[nH]c5c4)c23)c1
[1]
  IC50: 670 nM

## CC(CN1CCOCC1)Nc1nc2ccc(-n3cnc4cnc5cnc(-c6ccccc6)cc5c43)cc2s1 (stereo not given)
[1]
  IC50: 9 nM
[2]
  solubility thermodynamic at 16 h: > 1000 µM
[3]
  IC50: 1010 nM
[4]
  solubility thermodynamic at 16 h: 9 µM (≈ 4.69 µg/mL)
[5]
  IC50: 130 nM
[6]
  IC50: 120 nM
[7]
  fraction unbound at 4 h, 5 µM: < 0.01
[8]
  logP: 4.4

## CC(CN1CCOCC1)Nc1nc2ccc(-n3cnc4cnc5cnc(-c6ccncc6)cc5c43)cc2s1 (stereo not given)
[1]
  IC50: 9 nM
[9]
  Drug metabolism: Metabolite_Detected
[10]
  dose excreted at 8 h: 37%
[11]
  clearance: 297 mL/min/kg
[2]
  solubility thermodynamic at 16 h: > 1000 µM
[12]
  Drug metabolism: Metabolite_Detected
[13]
  Drug excretion: 0.002 %ID
[14]
  dose excreted at 8 h: 0.33%
[3]
  IC50: 600 nM
[15]
  remaining at 1 h, 5 µM: 16%
[4]
  solubility thermodynamic at 16 h: 60 µM (≈ 31.4 µg/mL)
[16]
  remaining at 4 h: 20%
[17]
  Drug excretion: 0.002 %ID
[18]
  remaining at 1 h: 49%
[19]
  half-life at 5 µM: < 3 min
[20]
  dose excreted at 8 h: 0%
[5]
  IC50: 70 nM
[6]
  IC50: 80 nM
[7]
  fraction unbound at 4 h, 5 µM: 0.02
[8]
  logP: 3.3
[21]
  dose excreted: 0.04%
[22]
  dose excreted: 0.13%
[23]
  dose excreted at 8 h: 2%

## c1nc2ccc(-n3cnc4cnc5cnc(N6CCCCC6)cc5c43)cc2[nH]1
[1]
  IC50: 3500 nM

## C[C@@H](CN1CCOCC1)Nc1ccc2cc(-n3cnc4cnc5cnc(-c6ccncc6)cc5c43)ccc2n1
[1]
  IC50: 38 nM
[5]
  IC50: 1250 nM
[6]
  IC50: 620 nM

## c1nc2ccc(-n3cnc4cnc5cnc(-c6ccsc6)cc5c43)cc2[nH]1
[1]
  IC50: 40 nM
[8]
  logP: 4

## CC(CN1CCOCC1)Nc1nc2ccc(-n3cnc4c(=O)[nH]c5cnc(-c6ccncc6)cc5c43)cc2s1 (stereo not given)
[24]
  Drug metabolism: Metabolite_Detected
[25]
  Drug metabolism: Metabolite_Detected
[26]
  Drug metabolism: Metabolite_Detected
[27]
  Drug metabolism: Metabolite_Detected

## N#CCc1ccc(-n2cnc3cnc4cc(Cl)c(-c5ccsc5)cc4c32)cc1
[1]
  IC50: 800 nM
[8]
  logP: 5.4

## Cc1cnc(NC(=O)C2=C(O)c3ccccc3S(=O)(=O)N2C)s1
[28]
  Activity: Active

## c1ccc(-c2cc3c(cn2)ncc2ncn(-c4ccc5nc[nH]c5c4)c23)cc1
[1]
  IC50: 90 nM

## Cc1nc2ccc(-n3cnc4cnc5cnc(-c6ccccc6)cc5c43)cc2s1
[1]
  IC50: 80 nM
[2]
  solubility thermodynamic at 16 h: < 4 µM
[4]
  solubility thermodynamic at 16 h: < 4 µM

## c1cc(-c2cc3c(cn2)ncc2ncn(-c4ccc5nc[nH]c5c4)c23)ccn1
[1]
  IC50: 100 nM

From ChEMBL document CHEMBL3853320, “Discovery of Imidazoquinolines as a Novel Class of Potent, Selective, and in Vivo Efficacious Cancer Osaka Thyroid (COT) Kinase Inhibitors” (J Med Chem, 2016)
